Reference: paper PMC10674630 (Diabetes, Metabolic Syndrome and Obesity, 2023)
“Also recorded” adds a separate entry of the source.

Legend:
SA 452 [1] = conditions: for FICI: antibiotic + surfactin; for Fold Change: MIC of antibiotic, alone vs with surfactin
[2] = system: S. aureus (ATCC 25923 and MRSA SA 452); experiment: Checkerboard assay, both strains; format: cell-based; conditions: for Conversion of resistance to sensitivity by surfactin: addition of at least 64 μg/mL of surfactin, ATCC 25923 and MRSA; for Interaction with surfactin (in words): S. aureus (ATCC 25923 and MRSA)
ATCC 25923 [3] = conditions: for Fold Change: MIC of antibiotic, alone vs with surfactin; for FICI: antibiotic + surfactin
ATCC 25923 [4] = experiment: Mutant prevention concentration, ATCC 25923; format: cell-based, S. aureus
Summary of the method: (§1)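 Strains were grown 24 h in MH broth, centrifuged at 4000×g for 10 min and resuspended to 1×1010 CFU/mL. […] MPC was the lowest concentration preventing colonies. MPC/MIC ratio defined the mutant selection window.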

SA 452 [5] = experiment: Mutant prevention concentration, SA 452; format: cell-based, S. aureus
[6] = system: S. aureus (ATCC 25923 and MRSA SA 452); experiment: Mutant prevention / resistance selection, both strains; format: cell-based; conditions: combination of oxacillin and surfactin
Summary of the method: as §1

Row | SMILES | FICI (SA 452 [1]) | Conversion of resistance to sensitivity by surfactin [2] | Interaction with surfactin (in words) [2] | Fold Change (ATCC 25923 [3]) | FICI (ATCC 25923 [3]) | Interaction with surfactin (in words) (ATCC 25923 [3]) | Fold Change (SA 452 [1]) | Interaction with surfactin (in words) (SA 452 [1]) | MIC/MPC (text: MPC/MIC ratio) (ATCC 25923 [4]; oxacillin alone) | MIC (ATCC 25923 [4]; oxacillin alone, unit not in table) | Decrease of MPC/MIC value (ATCC 25923 [4]; with 64 μg/mL of surfactin vs oxacillin alone) [fold] | MIC/MPC (SA 452 [5]; oxacillin alone, SA 452) | MIC (SA 452 [5]; oxacillin alone, SA 452, unit not in table) | Decrease of MPC/MIC value (SA 452 [5]; with surfactin vs oxacillin alone, MRSA) [fold] | Mutant selection window (MSW), in words [6]
1 | CC[C@H]1OC(=O)[C@H](C)[C@@H](O[C@H]2C[C@@](C)(OC)[C@@H](O)[C@H](C)O2)[C@H](C)[C@@H](O[C@@H]2O[C@H](C)C[C@H](N(C)C)[C@H]2O)[C@](C)(O)C[C@@H](C)C(=O)[C@H](C)[C@@H](O)[C@]1(C)O [Erythromycin] | 2 | – | – | – | – | – | – | – | – | – | – | – | – | – | –
2 | O=C(O)c1cn(C2CC2)c2cc(N3CCNCC3)c(F)cc2c1=O [Ciprofloxacin] | 2 | – | – | – | – | – | – | – | – | – | – | – | – | – | –
3 | CN(C)[C@@H]1C(O)=C(C(N)=O)C(=O)[C@@]2(O)C(O)=C3C(=O)c4c(O)cccc4[C@@](C)(O)[C@H]3C[C@@H]12 [Tetracycline] | 0.133 | converted them to sensitivity | synergies; also recorded: synergistic effects | 16 | 0.188 | synergistic effects | 128 | significantly synergistic effects | – | – | – | – | – | – | –
4 | CNC(C)C1CCC(N)C(OC2C(N)CC(N)C(OC3OCC(C)(O)C(NC)C3O)C2O)O1 (stereo not drawn) [Gentamicin] | 0.25 | – | – | – | – | – | – | significantly synergistic effects | – | – | – | – | – | – | –
5 | CC1(C)S[C@@H]2[C@H](NC(=O)[C@H](N)c3ccccc3)C(=O)N2[C@H]1C(=O)O [Ampicillin] | 0.133 | converted them to sensitivity | synergies; also recorded: synergistic effects | 8 | – | synergistic effects | 128 | significantly synergistic effects | – | – | – | – | – | – | –
6 | Cc1onc(-c2ccccc2)c1C(=O)N[C@@H]1C(=O)N2[C@@H]1SC(C)(C)[C@@H]2C(=O)O [Oxacillin] | 0.156 | converted them to sensitivity | synergies; also recorded: synergistic effects | 8 | 0.25 | synergistic effects | – | significantly synergistic effects | 32 | 0.5 | 8 | >32 | 8 | ≥ 2 | narrowed the MSW for oxacillin against MRSA
